Data reported in ChEMBL document CHEMBL1151248, “New lignans from the roots of Valeriana prionophylla with antioxidative and vasorelaxant activities” (2004).

Legend:
[1] = Antioxidant activity assessed as ABTS radical scavenging activity after 1 min by TEAC method
Aorta [2] = test: Vasorelaxant activity on Wistar rat aorta ring assessed as inhibition of phenylephrine-induced contraction at 100 uM in absence of endothelium; assay type: functional; design: scale not given: the % may be the effect or the level left
Aorta [3] = test: Vasorelaxant activity on Wistar rat aorta ring assessed as inhibition of phenylephrine-induced contraction at 100 uM in presence of endothelium; assay type: functional; design: scale not given: the % may be the effect or the level left
[4] = Antioxidant activity against iodophenol-induced chemiluminescence by horseradish peroxidase/perborate/luminol system; assay type: functional
Procedure, shortened: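 Total antioxidant capacity read by enhanced chemiluminescence. Reagent was assay buffer plus tablets A and B, which supply luminol, p-iodophenol enhancer and perborate oxidant. Values come from a Trolox standard curve (Trolox 20 μg mL⁻¹ in H2O) and are reported as mM Trolox equivalent; n=3.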

SMILES | Activity [1] [mM] | Activity (Aorta [2]) [%] | Activity (Aorta [3]) [%] | Activity [4] [mM]
COc1cc([C@H]2OC[C@]3(O)[C@@H](c4ccc(O)c(OC)c4)OC[C@H]23)ccc1O | 5.1 | 29 | 24.4 | 6.31
COc1cc([C@H]2OC[C@]3(O)[C@@H](c4ccc(O[C@@H]5O[C@H](CO)[C@@H](O)[C@H](O)[C@H]5O)c(OC)c4)OC[C@]23O)ccc1O | 2.92 | 0 | 20.4 | 1.84
COc1cc([C@H]2OC[C@@H]3[C@@H](c4ccc(O[C@@H]5O[C@H](CO)[C@@H](O)[C@H](O)[C@H]5O)c(OC)c4)OC[C@]23O)ccc1O | 2.51 | 1.7 | 2.5 | 1.44
C[C@@H]1O[C@@H](O[C@@H]2[C@@H](O)[C@H](OCCc3ccc(O)c(O)c3)O[C@H](CO)[C@H]2OC(=O)/C=C/c2ccc(O)c(O)c2)[C@H](O)[C@H](O)[C@H]1O | 5.3 | – | – | 8.2
COc1cc([C@H]2OC[C@]3(O)[C@@H](c4ccc(O)c(OC)c4)OC[C@]23O)ccc1O [PRINSEPIOL] | 5.33 | 5.3 | 29.3 | 6.7
